The source of these data is ChEMBL document CHEMBL3808321, “LAT-1 activity of meta-substituted phenylalanine and tyrosine analogs” (Bioorg Med Chem Lett, 2016).

Assay [1] deals with T1, Large neutral amino acids transporter small subunit 1 (Homo sapiens, UniProt Q01650). In words: Substrate activity at human LAT1 expressed in HEK cells assessed as efflux rate of [3H]-gabapentin at 200 uM after 5 to 180 secs by scintillation counting based trans-stimulation assay. The following applies: HEK293. It is filed as cell-based. The gist of the method: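 HEK-hLAT1 cells were preloaded with [3H]-gabapentin, then incubated with test agent at 200 μM. Efflux rate (fmol/min) was compared with efflux in the agent's absence and with L-leucine and L-arginine as positive and negative controls and L-phenylalanine and L-tyrosine as parent amino acids. Mean of at least three experiments.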
T1 sequence (Q01650 whole entry): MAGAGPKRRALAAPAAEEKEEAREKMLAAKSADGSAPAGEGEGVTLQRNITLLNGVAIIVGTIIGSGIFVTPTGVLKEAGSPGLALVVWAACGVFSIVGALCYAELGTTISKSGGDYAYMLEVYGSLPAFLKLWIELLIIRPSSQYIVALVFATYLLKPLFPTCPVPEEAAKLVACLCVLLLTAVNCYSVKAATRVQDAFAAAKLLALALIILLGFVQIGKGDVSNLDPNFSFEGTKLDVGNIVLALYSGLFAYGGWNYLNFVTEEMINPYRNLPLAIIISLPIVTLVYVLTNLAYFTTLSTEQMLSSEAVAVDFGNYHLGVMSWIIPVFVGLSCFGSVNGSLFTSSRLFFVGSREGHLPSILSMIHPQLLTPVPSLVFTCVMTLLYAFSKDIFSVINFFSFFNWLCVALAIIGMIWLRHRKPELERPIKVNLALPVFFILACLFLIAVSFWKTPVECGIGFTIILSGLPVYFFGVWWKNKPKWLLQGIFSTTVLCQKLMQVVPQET

In assay [2] the target is T1, Large neutral amino acids transporter small subunit 1. The assay is described as follows: Inhibition of human LAT1 expressed in HEK cells assessed as reduction in uptake of [3H]-gabapentin at 200 uM after 3 mins by scintillation counting based cis-inhibition assay. The format is cell-based. The following applies: HEK293. In a few lines: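 HEK cells stably transfected with human LAT-1 cDNA. Test agent at 200 μM competed with [3H]-gabapentin for cellular uptake. Results are % inhibition relative to background signal without inhibitor, with mean of at least three experiments.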

For assay [3] the target is unchanged. The assay is described as follows: Inhibition of human LAT1 expressed in HEK cells assessed as reduction in uptake of [3H]-gabapentin after 3 mins by scintillation counting based cis-inhibition assay. The format is cell-based, HEK293.

In the case of `N[C@@H](Cc1ccccc1)C(=O)O`, the Activity in assay [1] was determined as 3.6 fmol/min. In addition, in assay [2], the inhibition was 85%.
Turning to `N[C@@H](Cc1cccc(Cc2ccccc2)c1)C(=O)O`, in assay [3], the IC50 was 7.3 µM. In assay [1], the Activity is 0.8 fmol/min. In addition, in assay [2], the inhibition was 98%.
Take `CCc1cccc(C[C@H](N)C(=O)O)c1`: the Activity in assay [1] amounted to 3.1 fmol/min. Besides, in assay [2], the inhibition was found to be 77%.
On the same counts, the results for `CC(C)(C)c1cccc(C[C@H](N)C(=O)O)c1` are 1.5 fmol/min and 87%.
As for `COc1ccc(C[C@H](N)C(=O)O)cc1C`, the Activity in assay [1] was 2.9 fmol/min. For the same compound, the inhibition in assay [2] is 75%.
On the same counts, the results for `N[C@@H](Cc1ccc(O)c(Cl)c1)C(=O)O` are 2.7 fmol/min and 63%.
In the case of `N[C@@H](Cc1ccc(O)c(I)c1)C(=O)O`, the Activity in assay [1] is 2.4 fmol/min. Moreover, the inhibition in assay [2] was 77%.
In the same order, the values of `CC(C)c1cccc(C[C@H](N)C(=O)O)c1` are 1.7 fmol/min and 91%.
In the case of `N[C@@H](Cc1ccc(O)c(Cc2ccccc2)c1)C(=O)O`, the concentration for half-maximal inhibition (IC50) in assay [3] worked out at 9.1 µM. Besides, the Activity in assay [1] came to 1.3 fmol/min. Moreover, the inhibition in assay [2] is 96%.
Regarding `Cc1cc(C[C@H](N)C(=O)O)ccc1O`, the Activity in assay [1] stood at 3.3 fmol/min. Also, the inhibition in assay [2] came out at 56%.
`N[C@@H](Cc1ccc(O)c(F)c1)C(=O)O`: the Activity in assay [1] was determined as 3 fmol/min. Besides, the inhibition in assay [2] worked out at 63%.
On the same counts, the results for `N[C@@H](Cc1cccc(I)c1)C(=O)O` are 1.9 fmol/min and 91%.
In the case of `CCc1cc(C[C@H](N)C(=O)O)ccc1O`, the Activity in assay [1] was found to be 2.4 fmol/min. Further, in assay [2], the inhibition amounted to 68%.
On the same counts, the results for `CC(C)c1cc(C[C@H](N)C(=O)O)ccc1O` are 2.8 fmol/min and 80%.
In the case of `CC(C)C[C@H](N)C(=O)O`, in assay [1], the Activity worked out at 3.5 fmol/min. Further, in assay [2], the inhibition came to 78%.
In the same order, the values of `N[C@@H](Cc1cccc(Cl)c1)C(=O)O` are 2.6 fmol/min and 84%.
In the same order, the values of `CC(C)(C)c1cc(C[C@H](N)C(=O)O)ccc1O` are 1.5 fmol/min and 81%.
On the same counts, the results for `Cc1ccc(C[C@H](N)C(=O)O)cc1` are 2.7 fmol/min and 86%.
For `N[C@@H](Cc1cccc(-c2ccccc2)c1)C(=O)O`, the IC50 in assay [3] was 6.6 µM. The Activity in assay [1] came to 0.8 fmol/min. Further, the inhibition in assay [2] turned out to be 98%.
With `N[C@@H](Cc1cccc(Br)c1)C(=O)O`, the Activity in assay [1] came to 3 fmol/min. Further, the inhibition in assay [2] amounted to 86%.
In the same order, the values of `N[C@@H](Cc1ccc(O)c(Br)c1)C(=O)O` are 1.8 fmol/min and 86%.
In the same order, the values of `N[C@@H](Cc1ccc(O)cc1)C(=O)O` are 2.1 fmol/min and 68%.
For the compound `N[C@@H](Cc1ccc(O)c(-c2ccccc2)c1)C(=O)O`, the Activity in assay [1] stood at 1.2 fmol/min. In assay [2], the inhibition is 83%.
On the same counts, the results for `N=C(N)NCCC[C@H](N)C(=O)O` are 0.8 fmol/min and 49%.
Take `N[C@@H](Cc1cccc(F)c1)C(=O)O`: the Activity in assay [1] came to 2.3 fmol/min. In addition, in assay [2], the inhibition turned out to be 79%.

As usually defined, the inhibition is the drop in the measured response relative to a control, in per cent. Broadly, the IC50 is the concentration at which inhibition is half-maximal.
